The source made the active and inactive calls. The rule behind the calls is not given here.
Tests used:
[1] = tested on: HCT-8; assay: Induction of ROS production in human HCT8 cells under normoxic condition by flow cytometric method relative to untreated control; assay type: functional, cell-based
Method in brief: (§1)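 Dichlorofluorescein method. HCT-8 cells in D-MEM high glucose with 10% FCS, 1–2 × 10^6 per 25 cm² flask, adhered overnight, then given 10 µM under normoxia or hypoxia. DCFH-DA loaded 20 min at 37 °C. Cells harvested with Puck's EDTA, fluorescence read by flow cytometry with 535 nm filter. Expressed as % over DMSO-treated basal; mean ± SEM of at least three experiments.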

[2] = tested on: HCT-8; assay: Cell cycle arrest in human HCT8 cells in normoxic condition assessed as accumulation at G2/M phase at 10 uM after 48 hrs of drug washout by flow cytometry; assay type: functional
Method in brief: (§2)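 HCT-8 cells in D-MEM high glucose with 10% FCS, plated at 1–2 × 10^6 per 25 cm² flask and left to adhere overnight. Exposed to 10 µM for 24 h, normoxia or hypoxia (0.1% O₂, 95% N₂/5% CO₂), then washed out and reoxygenated 48 h. Floating plus EDTA-harvested cells fixed in 70% ethanol, stained with PI (50 µg/ml) plus RNase A, phase fractions read by flow cytometry.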

[3] = tested on: HCT-8; assay: Cell cycle arrest in human HCT8 cells in hypoxic condition assessed as accumulation at G0/G1 phase at 10 uM after 48 hrs of drug washout by flow cytometry; assay type: functional; method in brief: as §2
[4] = tested on: HCT-8; assay: Effect on cell cycle arrest in human HCT8 cells in normoxic condition assessed as DNA fragmentation at 10 uM after 24 hrs by flow cytometry; assay type: functional
Method in brief: (§3)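 HCT-8 cells in D-MEM high glucose with 10% FCS were seeded at 1–2 × 10^6 per 25 cm² flask, left to adhere overnight, then exposed to drug for 24 h under normoxia or hypoxia. Drug was washed out and cells reoxygenated for 48 h. Floating and adherent cells were pooled, fixed in 70% ice-cold ethanol and stained with PI (50 µg/ml) plus RNase A (5 U/ml) for 30 min. Phases and the sub-G1 hypodiploid fraction (DNA fragmentation) were read by flow cytometry.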

[5] = tested on: HCT-8; assay: Effect on cell cycle arrest in human HCT8 cells in hypoxic condition assessed as DNA fragmentation at 10 uM after 24 hrs by flow cytometry; assay type: functional; method in brief: as §3
[6] = tested on: HCT-8; assay: Cytotoxicity against human HCT8 cells at 100 uM after 72 hrs by SRB assay; assay type: functional; settings: HCT-8, 72 h
Method in brief: (§4)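 Single-concentration growth inhibition of HCT-8 cells: seeded at 5000/well with 24 h adherence at 37 °C in 5% CO2, then 72 h continuous drug exposure, eight replicate wells. Maximum final DMSO was 0.1%, with DMSO and MMC controls. Protein was stained with 0.4% SRB in 1% acetic acid, solubilised in 10 mM Tris and absorbance read at 540 nm.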

[7] = tested on: HCT-8; assay: Cell cycle arrest in human HCT8 cells in hypoxic condition assessed as accumulation at G2/M phase at 10 uM after 48 hrs of drug washout by flow cytometry; assay type: functional; method in brief: as §2
[8] = tested on: HCT-8; assay: Cell cycle arrest in human HCT8 cells in normoxic condition assessed as accumulation at G2/M phase at 10 uM after 24 hrs of drug washout by flow cytometry; assay type: functional; method in brief: as §3
[9] = tested on: HCT-8; assay: Cytotoxicity against human HCT8 cells at 10 uM after 72 hrs by SRB assay; assay type: functional; settings: HCT-8, 72 h; method in brief: as §4
[10] = tested on: HCT-8; assay: Cell cycle arrest in human HCT8 cells in hypoxic condition assessed as accumulation at G2/M phase at 10 uM after 24 hrs of drug washout by flow cytometry; assay type: functional; method in brief: as §3
[11] = tested on: HCT-8; assay: Induction of ROS production in human HCT8 cells under hypoxic condition by flow cytometric method relative to untreated control; assay type: functional, cell-based; method in brief: as §1
[12] = tested on: HCT-8; assay: Cell cycle arrest in human HCT8 cells in normoxic condition assessed as accumulation at G0/G1 phase at 10 uM after 48 hrs of drug washout by flow cytometry; assay type: functional; method in brief: as §2
[13] = tested on: HCT-8; assay: Cell cycle arrest in human HCT8 cells in normoxic condition assessed as accumulation at S phase at 10 uM after 24 hrs by flow cytometry; assay type: functional; method in brief: as §3
[14] = tested on: HCT-8; assay: Effect on cell cycle arrest in human HCT8 cells in hypoxic condition assessed as DNA fragmentation at 10 uM after 48 hrs of drug washout by flow cytometry; assay type: functional; method in brief: as §3
[15] = tested on: HCT-8; assay: Effect on cell cycle arrest in human HCT8 cells in normoxic condition assessed as DNA fragmentation at 10 uM after 48 hrs of drug washout by flow cytometry; assay type: functional; method in brief: as §3
[16] = tested on: HCT-8; assay: Cell cycle arrest in human HCT8 cells in normoxic condition assessed as accumulation at G0/G1 phase at 10 uM after 24 hrs by flow cytometry; assay type: functional; method in brief: as §3
[17] = tested on: HCT-8; assay: Cytotoxicity against human HCT8 cells after 72 hrs by SRB assay; assay type: functional, cell-based; settings: HCT-8, 72 h
Method in brief: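 SRB assay on HCT-8 cells seeded at 5000/well and allowed 24 h adherence at 37 °C in 5% CO2, then given 72 h continuous exposure across a 10–100 concentration range, eight wells per condition. Maximum final DMSO was 0.1%. Fixed cells were stained with 0.4% SRB in 1% acetic acid, solubilised in 10 mM Tris and read at 540 nm. IC50 is the concentration giving a 50% reduction in net protein increase versus control.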

[18] = tested on: HCT-8; assay: Cell cycle arrest in human HCT8 cells in hypoxic condition assessed as accumulation at G0/G1 phase at 10 uM after 24 hrs by flow cytometry; assay type: functional; method in brief: as §3
[19] = tested on: HCT-8; assay: Cell cycle arrest in human HCT8 cells in normoxic condition assessed as accumulation at S phase at 10 uM after 48 hrs of drug washout by flow cytometry; assay type: functional; method in brief: as §2
[20] = tested on: HCT-8; assay: Cell cycle arrest in human HCT8 cells in hypoxic condition assessed as accumulation at G2/M phase at 10 uM after 24 hrs by flow cytometry; assay type: functional; method in brief: as §3
[21] = tested on: HCT-8; assay: Cell cycle arrest in human HCT8 cells in hypoxic condition assessed as accumulation at S phase at 10 uM after 24 hrs by flow cytometry; assay type: functional; method in brief: as §3
[22] = tested on: HCT-8; assay: Cell cycle arrest in human HCT8 cells in hypoxic condition assessed as accumulation at S phase at 10 uM after 48 hrs of drug washout by flow cytometry; assay type: functional; method in brief: as §2
[23] = tested on: HCT-8; assay: Cell cycle arrest in human HCT8 cells in normoxic condition assessed as accumulation at G0/G1 phase at 10 uM after 24 hrs of drug washout by flow cytometry; assay type: functional
[24] = tested on: HCT-8; assay: Cell cycle arrest in human HCT8 cells in hypoxic condition assessed as accumulation at G0/G1 phase at 10 uM after 24 hrs of drug washout by flow cytometry; assay type: functional; method in brief: as §3
[25] = tested on: HCT-8; assay: Cell cycle arrest in human HCT8 cells in normoxic condition assessed as accumulation at G2/M phase at 10 uM after 24 hrs by flow cytometry; assay type: functional; method in brief: as §3

In the case of CN1CCN(c2ccc3c(c2)n2ncc([N+](=O)[O-])c2n[n+]3[O-])CC1, the Activity [1] is reported as “Active”, the Activity [2] is reported as 24.9% and the Activity [3] is reported as 47%. For the same compound, the Activity [4] was 39%, the Activity [5] was 46.3% and the inhibition at 100 µM [6] was 93.2%. For the same compound, the Activity [7] was 12.6%, the Activity [8] was 13% and the inhibition at 10 µM [9] was 25.1%. For the same compound, the Activity [10] was 20.2%, the Activity [11] was “Active” and the Activity [12] was 39.8%. The Activity [13] was 36.9%, the Activity [14] was 60% and the Activity [15] was 27%. The Activity [16] was 40.3%, the IC50 [17] was 62.5 µM and the IC90 [17] was over 100 µM. The Activity [18] was 34.6%, the Activity [19] was 35.3% and the Activity [20] was 24.7%. The Activity [21] was 40.7%, the Activity [22] was 40.4% and the Activity [23] was 48%. It also gave an Activity [24] of 36.8% and an Activity [25] of 22.8%.

With [O-][n+]1nc2ccnn2c2cc(-c3ccccc3)ccc21 the inhibition at 100 µM [6] was 35.5% and the inhibition at 10 µM [9] was 13.2%.

Compound [O-][n+]1nc2ccnn2c2cc(-c3cccs3)ccc21 has an inhibition at 100 µM [6] of 48.5% and an inhibition at 10 µM [9] of 10.9%.

With CN1CCN(c2ccc3c(c2)n2nccc2n[n+]3[O-])CC1 the inhibition at 100 µM [6] was 32.4% and the inhibition at 10 µM [9] was 3.19%.

In the case of CN1CCN(c2ccc3c(c2)n2ncc(-c4ccccc4)c2n[n+]3[O-])CC1, the inhibition at 100 µM [6] is reported as 69.6%, the inhibition at 10 µM [9] is reported as 53% and the IC50 [17] is reported as 10 µM. The IC90 [17] was over 100 µM.

CCCCCOc1ccc2c(c1)n1nccc1n[n+]2[O-] gave an inhibition at 100 µM [6] of 38% and an inhibition at 10 µM [9] of -6.17%.

Work on CCOC(=O)c1cn[nH]c1/N=[N+](/[O-])c1cnccc1O yielded an inhibition at 100 µM [6] of 31.5% and an inhibition at 10 µM [9] of 3.87%.

With O=C(O)c1cnn2c1n[n+]([O-])c1cnccc12 the inhibition at 100 µM [6] was 11.4% and the inhibition at 10 µM [9] was 13.2%.

In the case of CO[C@@]12[C@H](COC(N)=O)C3=C(C(=O)C(C)=C(N)C3=O)N1C[C@@H]1N[C@@H]12 [MITOMYCIN], the Activity [4] is reported as 71.2%, the Activity [5] is reported as 42.8% and the Activity [8] is reported as 19.2%. It also gave an Activity [10] of 14.1%, an Activity [13] of 36.9% and an Activity [14] of 99%. It also gave an Activity [15] of 44%, an Activity [16] of 40.3% and an IC50 [17] of 0.083 µM. The IC90 [17] was 5.7 µM, the Activity [18] was 36.3% and the Activity [20] was 14.6%. The Activity [21] was 49.1%, the Activity [23] was 28.2% and the Activity [24] was 43.2%. For the same compound, the Activity [25] was 22.8%.

In the case of NC(=O)c1cnn(-c2ccncc2[N+](=O)[O-])c1N, the inhibition at 100 µM [6] is reported as 22.4% and the inhibition at 10 µM [9] is reported as 9.72%.

CCOC(=O)c1cn[nH]c1/N=[N+](/[O-])c1cc([N+](=O)[O-])ccc1O was tested, and the inhibition at 100 µM [6] was 60.4%, the inhibition at 10 µM [9] was 11.7% and the IC50 [17] was 65.2 µM. It also gave an IC90 [17] of over 100 µM.

Compound CCOC(=O)c1cnn2c1n[n+]([O-])c1cnccc12 has an inhibition at 100 µM [6] of 97.4%, an inhibition at 10 µM [9] of 12.7% and an IC50 [17] of 23.8 µM. It also gave an IC90 [17] of 49.1 µM.

Work on [O-][n+]1nc2ccnn2c2cc(N3CCOCC3)ccc21 yielded an inhibition at 100 µM [6] of 25.8% and an inhibition at 10 µM [9] of 3.27%.

In the case of COc1ccc(-c2ccc3c(c2)n2nccc2n[n+]3[O-])cc1, the inhibition at 100 µM [6] is reported as 21.6% and the inhibition at 10 µM [9] is reported as 11%.

With CCOC(=O)c1cnn(-c2ccncc2[N+](=O)[O-])c1N the inhibition at 100 µM [6] was 69.7%, the inhibition at 10 µM [9] was 24.4% and the IC50 [17] was 58.2 µM. It also gave an IC90 [17] of over 100 µM.

CN(C)CCOc1ccc2c(c1)n1nccc1n[n+]2[O-] showed an inhibition at 100 µM [6] of 42.3% and an inhibition at 10 µM [9] of -2.36%.

In the case of [O-][n+]1nc2ccnn2c2cc(O)ccc21, the inhibition at 100 µM [6] is reported as 19.7% and the inhibition at 10 µM [9] is reported as -4.21%.

CN1CCN(c2ccc3nnc4c([N+](=O)[O-])cnn4c3c2[N+](=O)[O-])CC1 was tested, and the Activity [1] was “Active”, the Activity [2] was 35.1% and the Activity [3] was 31.1%. For the same compound, the Activity [4] was 42%, the Activity [5] was 42.8% and the inhibition at 100 µM [6] was 98.7%. It also gave an Activity [7] of 23%, an Activity [8] of 13.4% and an inhibition at 10 µM [9] of 73.8%. For the same compound, the Activity [10] was 10.6%, the Activity [11] was “Active” and the Activity [12] was 35.1%. For the same compound, the Activity [13] was 37.3%, the Activity [14] was 21% and the Activity [15] was 59%. It also gave an Activity [16] of 40.5%, an IC50 [17] of 5.98 µM and an IC90 [17] of 18.5 µM. The Activity [18] was 43.8%, the Activity [19] was 35.1% and the Activity [20] was 15.6%. For the same compound, the Activity [21] was 40.5%, the Activity [22] was 45.9% and the Activity [23] was 48.6%. The Activity [24] was 51.2% and the Activity [25] was 22.2%.
